Reference: ChEMBL document CHEMBL1125769 (J Med Chem, 1991)
Values joined by “and” are separate entries in the source; they are usually repeats but may differ in a detail not shown here. Equal values may be shown once. Square brackets hold non-standard residues; d marks the D form. Peptide text beside a SMILES is read from it. NMeA = CN[C@@H](C)C(=O)O; Ac5c = NC1(C(=O)O)CCCC1; Aib = CC(C)(N)C(=O)O; Sar = CNCC(=O)O

Experiments:
[1] = species on record: Rattus norvegicus; assay: In vitro antagonist activity expressed as pA2 was measured in rat uterus
[2] = tested on: Rattus norvegicus; assay: in vivo antagonist activity (ANG II like) is expressed by blood pressure increase (mHg) produced by […] iv injection of compound in rats; assay type: functional
Summary of the method: (§1)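 Rat blood pressure assay after Regoli et al.; residual ANG II-like activity read as mmHg rise in blood pressure following a one microgram intravenous bolus of compound; n = 5.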

[3] = tested on: Rattus norvegicus; assay: In vivo antagonist activity (ANG II like) expressed as blood pressure increase […] produced by […] iv injection of compound in rats; assay type: functional
Summary of the method: as §1

[4] = target: T1, Angiotensin II receptor (Rattus norvegicus) (UniProt P29089+P25095+P35351); assay: In vivo agonist activity expressed as percent activity relative to angiotensin II in rat blood pressure assay.; assay type: functional, organism-based
Summary of the method: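 Rat blood pressure (pressor) assay in vivo, after Regoli et al.; ANG II-like activity given as percent activity relative to ANG II; n = 5.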

[5] = species on record: Oryctolagus cuniculus; assay: In vitro agonist activity expressed as percent activity relative to ANG II was measured in rabbit aorta strip assay; assay type: functional
[6] = target: T1, Angiotensin II receptor (Rattus norvegicus); assay: In vitro agonist activity relative to angiotensin II measured in rabbit aorta strip assay.; assay type: functional, tissue-based
[7] = target: T2, Angiotensin II receptor (Rattus norvegicus, UniProt P29089+P25095+P35351); assay: In vitro antagonist activity (ANG II like) expressed as percent activity relative to ANG II in rabbit aorta strip assay.; assay type: functional, tissue-based
T2 sequence (P29089 whole entry): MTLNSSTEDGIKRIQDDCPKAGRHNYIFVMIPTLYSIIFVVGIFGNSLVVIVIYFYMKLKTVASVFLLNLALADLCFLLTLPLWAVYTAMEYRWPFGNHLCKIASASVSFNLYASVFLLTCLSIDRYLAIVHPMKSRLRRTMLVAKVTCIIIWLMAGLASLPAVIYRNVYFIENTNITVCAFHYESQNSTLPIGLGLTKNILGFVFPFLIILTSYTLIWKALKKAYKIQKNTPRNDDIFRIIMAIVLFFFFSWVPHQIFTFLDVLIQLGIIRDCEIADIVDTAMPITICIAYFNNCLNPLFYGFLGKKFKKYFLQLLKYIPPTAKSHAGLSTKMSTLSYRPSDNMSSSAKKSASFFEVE
T2 sequence (P25095 whole entry): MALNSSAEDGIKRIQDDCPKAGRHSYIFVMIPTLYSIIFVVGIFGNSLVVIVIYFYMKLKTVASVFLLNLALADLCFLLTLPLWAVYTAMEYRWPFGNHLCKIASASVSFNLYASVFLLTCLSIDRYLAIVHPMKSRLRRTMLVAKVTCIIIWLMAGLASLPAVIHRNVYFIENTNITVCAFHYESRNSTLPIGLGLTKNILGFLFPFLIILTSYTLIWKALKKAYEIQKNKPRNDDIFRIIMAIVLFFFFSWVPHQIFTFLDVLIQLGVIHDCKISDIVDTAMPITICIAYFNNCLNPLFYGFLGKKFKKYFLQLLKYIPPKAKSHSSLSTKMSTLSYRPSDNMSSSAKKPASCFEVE
T2 sequence (P35351 whole entry): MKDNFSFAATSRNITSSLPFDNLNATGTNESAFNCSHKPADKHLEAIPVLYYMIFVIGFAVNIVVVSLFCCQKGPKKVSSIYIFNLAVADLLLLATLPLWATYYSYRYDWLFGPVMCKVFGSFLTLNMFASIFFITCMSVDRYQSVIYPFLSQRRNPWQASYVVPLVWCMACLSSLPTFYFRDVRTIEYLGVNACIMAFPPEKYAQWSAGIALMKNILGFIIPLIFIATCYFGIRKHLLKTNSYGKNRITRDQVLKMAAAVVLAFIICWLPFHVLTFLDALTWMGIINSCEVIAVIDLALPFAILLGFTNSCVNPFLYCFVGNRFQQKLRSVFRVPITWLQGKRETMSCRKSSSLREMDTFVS

[8] = target: T1, Angiotensin II receptor (Rattus norvegicus); assay: In vivo antagonist activity (ANG II like) expressed by blood pressure increase (mHg) produced by […] iv injection of compound in rats; assay type: functional, organism-based
Summary of the method: as §1

Structure (SMILES) | Activity [6] | pA2 [7] | Activity [4] | ID50 (ng min-1 rat-1) [8] | also measured
CC[C@H](C)[C@H](NC(=O)[C@@H]1CSCN1C(=O)[C@H](Cc1c[nH]cn1)NC(=O)[C@@H](NC(=O)[C@H](Cc1ccc(O)cc1)NC(=O)[C@@H](NC(=O)[C@H](CCCN=C(N)N)NC(=O)CNC)C(C)C)[C@@H](C)CC)C(=O)O |  |  |  |  | pA2 [1]: 7.2; ID50 [2]: 12.5 ng min-1 rat-1
CC[C@H](C)[C@H](NC(=O)[C@H](Cc1ccc(O)cc1)NC(=O)[C@H](C)NC(=O)[C@H](CCCN=C(N)N)NC(=O)[C@@H](N)CC(=O)O)C(=O)N[C@@H](Cc1c[nH]cn1)C(=O)N1CCC[C@H]1C(=O)N[C@@H](Cc1ccccc1)C(=O)O (H-DRAYIHPF-OH) |  |  | 80.5% |  | 
CC[C@H](C)[C@H](NC(=O)[C@H](Cc1ccc(O)cc1)NC(=O)[C@@H]1CCCN1C(=O)[C@H](CCCN=C(N)N)NC(=O)[C@@H](N)CC(=O)O)C(=O)N[C@@H](Cc1c[nH]cn1)C(=O)N1CCC[C@H]1C(=O)N[C@@H](Cc1ccccc1)C(=O)O (H-DRPYIHPF-OH) |  |  | 53% |  | 
CC[C@H](C)[C@H](NC(=O)[C@H](Cc1ccc(O)cc1)NC(=O)C1(NC(=O)[C@H](CCCN=C(N)N)NC(=O)[C@@H](N)CC(=O)O)CCCC1)C(=O)N[C@@H](Cc1c[nH]cn1)C(=O)N1CCC[C@H]1C(=O)N[C@@H](Cc1ccccc1)C(=O)O (H-DR[Ac5c]YIHPF-OH) |  |  | 2% |  | 
CC(C)[C@H](NC(=O)[C@H](Cc1ccc(O)cc1)NC(=O)C1(NC(=O)[C@H](CCCN=C(N)N)NC(=O)[C@@H](N)CC(=O)O)CCCC1)C(=O)N[C@@H](Cc1c[nH]cn1)C(=O)NC1(C(=O)N[C@@H](Cc2ccccc2)C(=O)O)CCCC1 (H-DR[Ac5c]YVH[Ac5c]F-OH) |  |  | 1.5% |  | 
CC(C)[C@H](NC(=O)[C@H](Cc1ccc(O)cc1)NC(=O)C1(NC(=O)[C@H](CCCN=C(N)N)NC(=O)[C@@H](N)CC(=O)O)CCCC1)C(=O)N[C@@H](Cc1c[nH]cn1)C(=O)NC(C)(C)C(=O)N[C@@H](Cc1ccccc1)C(=O)O (H-DR[Ac5c]YVH[Aib]F-OH) |  |  | 1% |  | 
CC(C)[C@H](NC(=O)[C@H](Cc1ccc(O)cc1)NC(=O)C1(NC(=O)[C@H](CCCN=C(N)N)NC(=O)[C@@H](N)CC(=O)O)CCCC1)C(=O)N[C@@H](Cc1c[nH]cn1)C(=O)N(C)[C@@H](C)C(=O)N[C@@H](Cc1ccccc1)C(=O)O (H-DR[Ac5c]YVH[NMeA]F-OH) |  |  | 22% |  | 
CC[C@H](C)[C@H](NC(=O)[C@H](Cc1ccc(O)cc1)NC(=O)C(C)(C)NC(=O)[C@H](CCCN=C(N)N)NC(=O)[C@@H](N)CC(=O)O)C(=O)N[C@@H](Cc1c[nH]cn1)C(=O)N1CCC[C@H]1C(=O)N[C@@H](Cc1ccccc1)C(=O)O (H-DR[Aib]YIHPF-OH) |  |  | 1% |  | 

Second part, led by results:

Activity [6] | pA2 [7] | Structure (SMILES) | Activity [4] | ID50 (ng min-1 rat-1) [8] | also measured
0.5% |  | CC[C@H](C)[C@H](NC(=O)[C@H](Cc1ccc(O)cc1)NC(=O)[C@@H](NC(=O)[C@H](CCCN=C(N)N)NC(=O)CNC)C(C)C)C(=O)N[C@@H](Cc1c[nH]cn1)C(=O)N1CCC[C@H]1C(=O)N[C@@H](C)C(=O)O | 15.1% and 10% |  | ID50 [3]: 7.92 ng min-1 rat-1 and 15 ng min-1 rat-1; Activity [5]: 0%
180% |  | CC[C@H](C)[C@H](NC(=O)[C@H](Cc1ccc(O)cc1)NC(=O)[C@@H](NC(=O)[C@H](CCCN=C(N)N)NC(=O)CNC)C(C)C)C(=O)N[C@@H](Cc1c[nH]cn1)C(=O)N1CCC[C@H]1C(=O)N[C@@H](Cc1ccccc1)C(=O)O | 125% |  | 
250% |  | CNCC(=O)N[C@@H](CCCN=C(N)N)C(=O)N[C@H](C(=O)N[C@@H](Cc1ccc(O)cc1)C(=O)N1CSC(C)(C)[C@@H]1C(=O)N[C@@H](Cc1c[nH]cn1)C(=O)N1CCC[C@H]1C(=O)N[C@@H](Cc1ccccc1)C(=O)O)C(C)C | 100% |  | 
0% | 8.3 | CC[C@H](C)[C@H](NC(=O)[C@@H]1CCCN1C(=O)[C@H](Cc1c[nH]cn1)NC(=O)[C@@H](NC(=O)[C@H](Cc1ccc(O)cc1)NC(=O)[C@H](C)NC(=O)[C@H](CCCN=C(N)N)NC(=O)CNC)[C@@H](C)CC)C(=O)O (H-[Sar]RAYIHPI-OH) | 7.5% | 25 | 
0% | 8 | CC[C@H](C)[C@H](NC(=O)C(C)(C)NC(=O)[C@H](Cc1c[nH]cn1)NC(=O)[C@@H](NC(=O)[C@H](Cc1ccc(O)cc1)NC(=O)[C@@H](NC(=O)[C@H](CCCN=C(N)N)NC(=O)CNC)C(C)C)[C@@H](C)CC)C(=O)O (H-[Sar]RVYIH[Aib]I-OH) |  | 60 | 
0% | 8.4 | CC[C@H](C)[C@H](NC(=O)[C@H](C)N(C)C(=O)[C@H](Cc1c[nH]cn1)NC(=O)[C@@H](NC(=O)[C@H](Cc1ccc(O)cc1)NC(=O)[C@@H](NC(=O)[C@H](CCCN=C(N)N)NC(=O)CNC)C(C)C)[C@@H](C)CC)C(=O)O (H-[Sar]RVYIH[NMeA]I-OH) |  | 20 | 
0% | 8.7 | CC[C@H](C)[C@H](NC(=O)[C@@H]1CCCN1C(=O)[C@H](Cc1c[nH]cn1)NC(=O)[C@@H]1CCCN1C(=O)[C@H](Cc1ccc(O)cc1)NC(=O)[C@@H](NC(=O)[C@H](CCCN=C(N)N)NC(=O)CNC)C(C)C)C(=O)O (H-[Sar]RVYPHPI-OH) |  | 20 | 
0% | 8.3 | CC[C@H](C)[C@H](NC(=O)[C@@H]1CCCN1C(=O)[C@H](Cc1c[nH]cn1)NC(=O)C1(NC(=O)[C@H](Cc2ccc(O)cc2)NC(=O)[C@@H](NC(=O)[C@H](CCCN=C(N)N)NC(=O)CNC)C(C)C)CCCC1)C(=O)O (H-[Sar]RVY[Ac5c]HPI-OH) |  | 10 | 
0% | 7 | CC[C@H](C)[C@H](NC(=O)[C@@H]1CCCN1C(=O)[C@H](Cc1c[nH]cn1)NC(=O)[C@@H](NC(=O)[C@H](Cc1ccc(O)cc1)NC(=O)C(C)(C)NC(=O)[C@H](CCCN=C(N)N)NC(=O)CNC)[C@@H](C)CC)C(=O)O (H-[Sar]R[Aib]YIHPI-OH) | 3% | 50 | 
0% | 8.9 | CC[C@H](C)[C@H](NC(=O)[C@@H]1CCCN1C(=O)[C@H](Cc1c[nH]cn1)NC(=O)[C@@H](NC(=O)[C@H](Cc1ccc(O)cc1)NC(=O)[C@H](C)N(C)C(=O)[C@H](CCCN=C(N)N)NC(=O)CNC)[C@@H](C)CC)C(=O)O (H-[Sar]R[NMeA]YIHPI-OH) |  | 25 | 
0% | < 6 | CC[C@@H](C)[C@@H](NC(=O)[C@H](Cc1ccc(O)cc1)NC(=O)[C@H](C)N(C)C(=O)[C@H](CCCN=C(N)N)NC(=O)CNC)C(=O)N[C@@H](Cc1c[nH]cn1)C(=O)N1CCC[C@H]1C(=O)NC(Cc1ccccc1)C(=O)O (stereo in doubt) | 10% | 100 | 
